High-throughput results deposited in PubChem by The Scripps Research Institute Molecular Screening Center.
TCR CD3 inh: blocks the human TCR-CD3 interaction; TAMRA-labeled TCR probe fluorescence, biochemical; inhibition, % at 9.4 µM; hit rate 0.37% among 360,000; AID 651800;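 note: recombinant mutant TCR 2C K166C tagged with TAMRA read by polarization; 0% = receptor in buffer alone and 100% = receptor with positive control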
PME-1 inh: blocks human protein phosphatase methylesterase 1; AID 2130; recombinant PME-1, FP-Rh probe fluorescence polarization; hit rate 0.53% among 320,000; inhibition, % at 5.9 µM;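 active = inhibition above the campaign mean of all compounds plus 3 SD, cut at about 26% in these data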;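 note: competitive labeling of PME-1 active site by serine hydrolase directed probe; 0% = PME-1 with DMSO and 100% = wells lacking PME-1 enzyme; inhibitors block probe labeling so polarization falls and inhibition rises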
Target sequence (Q9Y570 whole entry, looked up): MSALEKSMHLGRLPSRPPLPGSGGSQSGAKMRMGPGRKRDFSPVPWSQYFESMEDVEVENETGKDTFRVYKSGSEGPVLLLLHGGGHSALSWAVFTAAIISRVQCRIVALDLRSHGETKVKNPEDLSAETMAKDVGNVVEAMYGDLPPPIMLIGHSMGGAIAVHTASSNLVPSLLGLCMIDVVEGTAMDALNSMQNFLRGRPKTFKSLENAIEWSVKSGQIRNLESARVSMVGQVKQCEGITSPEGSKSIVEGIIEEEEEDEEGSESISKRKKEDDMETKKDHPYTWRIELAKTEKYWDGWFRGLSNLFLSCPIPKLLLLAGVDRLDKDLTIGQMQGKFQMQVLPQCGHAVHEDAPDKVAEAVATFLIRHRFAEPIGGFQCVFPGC
SIAE inh: inhibitors of human sialic acid acetylesterase SIAE; Q9HAT2; SIAE FP-Rh probe binding, fluorescence polarization; inhibition, % at 9.66 µM; hit rate 0.69% among 370,000;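 active = inhibition above a cutoff: mean of compounds within the control limits plus 3 SD of those, cut at about 17% in these data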;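 note: 0% = plate median of compound wells and 100% = probe without SIAE protein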
mABHD4 FP: inhibitors of mouse ABHD4; purified mABHD4, FP-Rh probe fluorescence polarization; hit rate 0.54% among 370,000; Q8VD66; AID 720543; inhibition, % at 8.92 µM;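 active = inhibition exceeding the mean over every tested compound plus 3 SD, cut at about 30% in these data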;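 note: 0% = plate median of compound wells and 100% = S159A mutant with DMSO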
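Material: mouse ABHD4 enzyme, wild type; Benchmarks: S159A mutant high control, sample median low control; Buffer or medium: HEPES pH 7.0, NaCl, Pluronic buffer; Signal: fluorescence polarization; Read-out: percent inhibition of probe binding, normalized to plate controls; Timing: pre-incubation 45 min, probe exposure 60 min, at 25 °C; Dosing: 8.92 µM, single dose.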
HTRA1 inhibitor: inhibitors of human serine peptidase HTRA1. Q92743. recombinant HTRA1, FP-rhodamine activity-based probe, fluorescence polarization. inhibition, % at 5.96 µM. hit rate 0.5% among 340,000. AID 504803; in the data active = inhibition above about 36%;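 note: 0% = enzyme with DMSO and 100% = wells lacking enzyme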
Fam108B counter: counter-screen for RBBP9 inhibitors: inhibitors of mouse Fam108B; recombinant Fam108B, FP-Rh probe fluorescence polarization; inhibition, % at 9.51 µM; hit rate 0.33% among 300,000; AID 1947;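 active = inhibition above the screen mean inhibition plus 3 SD, computed separately per campaign, cut at about 18% in these data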;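 note: inhibitors lower polarization as less probe binds the enzyme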
BSA TAMRA ctr: interferes with TAMRA-BSA probe, flagging TCR-CD3 hits; hit rate 10% among 1,200; shares compounds with TCR CD3 inh; TAMRA-labeled BSA probe fluorescence counterscreen; AID 652035; inhibition, % at 9.4 µM; in the data active = inhibition above about 23%;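 note: 0% = buffer low control and 100% = reference high control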
TCR-CD3 inh conf: confirmation of human TCR-CD3 interaction inhibitors; shares compounds with TCR CD3 inh; TAMRA-labeled TCR probe fluorescence binding assay; inhibition, % at 9.4 µM; hit rate 48% among 1,200
* = called active by the depositor; . = no result given. Rows were chosen to be rich in hits. Some 1.8% of all compounds tested hit in one or more screens of this group. Cut-off read from the data, not from the text of the source, unless noted: active = inhibition above about 19%; inactive = the rest.

SMILES	TCR CD3 inh	PME-1 inh	SIAE inh	mABHD4 FP	HTRA1 inhibitor	Fam108B counter	BSA TAMRA ctr	TCR-CD3 inh conf
Cc1ncc(CO)c(/C=N/NC(=O)c2cc3c(s2)CCCC3)c1O	37.5*	-10.0	6.9	8.3	17.0	-0.9	-12.8	26.5*
C=CCNC(=O)CN(CCc1ccccc1)S(=O)(=O)c1ccccc1	3.0	5.4	4.7	-5.2	5.0	1.4	.	.
COc1ccccc1N(C)S(=O)(=O)c1ccc(C(=O)OCC(=O)c2c[nH]c3ccccc23)cc1	19.9*	-6.0	-18.6	-21.7	-4.4	-12.3	0.8	0.0
CCC(=O)OCCCN1C(=O)CCC12CCC(C)CC2 (configuration not stated)	.	.	-6.8	0.5	.	.	.	.
CC(C)CNS(=O)(=O)CC1NCc2cc3c(cc21)OCO3 (configuration not stated)	.	.	2.1	2.8	.	.	.	.
O=C(NNC(=O)c1cc2ccccc2cc1O)Nc1ccc(F)cc1F	19.9*	2.0	9.1	1.1	18.0	0.0	4.5	19.1*
O=C(N/N=C/c1cc([N+](=O)[O-])ccc1O)c1c[nH]c2ccccc12	20.9*	12.6	7.1	2.5	5.0	9.7	-6.2	13.6
COC(=O)N1C[C@H](OC)[C@H]2C[C@@H]1c1ccccc1O2	0.6	.	-0.2	1.5	.	.	.	.
COc1cccc(CNc2nc(NCc3ccccc3)nc3ccsc23)c1	-4.4	.	12.1	27.9	.	.	.	.
COc1cccc(Nc2nc(-c3ccccc3O)nc3ccccc23)c1	4.2	-16.5	1.6	-1.7	-41.1	-7.5	.	.
Oc1c(C=Nc2cccc3cccnc23)sc2ccccc12	28.5*	20.6	-2.9	-66.2	.	10.9	60.1*	27.6*
COc1ccc(-n2c(SCC(=O)Nc3ccccc3-c3ccccc3)nnc2-c2ccccn2)cc1	.	.	1.2	-3.3	.	.	.	.
CCCCCN1CCCCC(NC(=O)c2cccc(C(F)(F)F)c2)C1=O (configuration not stated)	.	.	2.7	3.1	.	.	.	.
COc1cccc2[nH]c3ccccc3c(=O)c12	.	-0.9	.	.	3.0	1.4	.	.
Cc1ccc(-c2cc(C(=O)Nc3ccc(S(=O)(=O)Nc4onc(C)c4C)cc3)[nH]n2)c(O)c1	32.2*	4.2	-24.1	-17.1	-24.9	-0.1	-12.9	19.6*
CCOc1ccc(-n2c(SCC(=O)Nc3ccc(S(=O)(=O)Nc4nccs4)cc3)nnc2-c2ccco2)cc1	.	.	-23.0	-27.4	.	.	.	.
O=C(N/N=C/c1cc(Cl)cc([N+](=O)[O-])c1O)C1CC1	21.2*	4.5	1.8	15.5	10.6	4.1	-11.0	16.6
O=C1NN=COc2ccccc21	21.1*	2.4	-4.1	-2.9	6.0	-4.5	-12.2	11.2
CC1=NN(C(=O)c2ccccc2Cl)C(O)(c2ccccc2)C1 (configuration not stated)	20.8*	-4.0	2.7	-6.8	3.5	-0.4	-17.2	4.7
O=C(CCc1ccccc1)N[C@H]1[C@H](OC(=O)c2ccco2)CCC[C@]12C(=O)N(Cc1ccccc1)c1ccccc12	.	.	3.5	0.7	.	.	.	.
C/C(=N\NC(=O)c1c(C)nc2ccccn12)c1ccc(O)cc1O	49.4*	10.6	4.8	14.0	9.1	5.8	-12.5	36.6*
CC(=O)Nc1ccc(C(=O)N/N=C/c2ccccc2OCc2ccccc2)cc1	6.4	-20.7	-44.3	-45.6	-53.2	-11.5	.	.
Cc1ccc(NS(=O)(=O)c2ccc(C(=O)NNC(=O)c3ccccc3O)cc2)cc1	19.9*	11.8	9.8	7.0	-13.6	3.0	-16.1	9.4
